We go through 9 compounds from ChEMBL document CHEMBL4145562, “Bioactivity-Guided Isolation of Potential Antidiabetic and Antihyperlipidemic Compounds from Trigonella stellata” (J Nat Prod, 2018).

Active and inactive are the calls of the source. The rule behind the calls is not given here.

What all share (assay type): cell-based
The target in assay [1] is T1, Peroxisome proliferator-activated receptor alpha (Homo sapiens) (UniProt Q07869).
T1 sequence (whole entry): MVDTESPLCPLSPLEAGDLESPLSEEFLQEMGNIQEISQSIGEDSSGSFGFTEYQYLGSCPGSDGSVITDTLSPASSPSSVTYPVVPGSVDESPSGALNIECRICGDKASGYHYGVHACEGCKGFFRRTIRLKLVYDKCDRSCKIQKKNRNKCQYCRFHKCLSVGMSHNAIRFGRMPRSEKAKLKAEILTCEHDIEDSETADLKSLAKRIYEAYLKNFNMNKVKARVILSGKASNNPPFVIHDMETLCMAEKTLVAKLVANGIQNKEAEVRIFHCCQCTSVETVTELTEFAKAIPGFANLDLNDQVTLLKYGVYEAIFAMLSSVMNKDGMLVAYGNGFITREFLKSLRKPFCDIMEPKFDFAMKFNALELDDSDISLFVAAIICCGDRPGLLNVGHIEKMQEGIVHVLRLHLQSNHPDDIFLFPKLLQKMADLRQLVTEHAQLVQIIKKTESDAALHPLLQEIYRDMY
Kind of assay: Agonist activity at PPARalpha (unknown origin) expressed in human HepG2 cells cotransfected with PPRE X3-tk at 1.45 ug/ml after 24 hrs by luciferase reporter gene assay relative to control. The method, boiled down:
(§1)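 HepG2 cells grown in DMEM with 10% FBS, penicillin and streptomycin, then electroporated (160 V, single 70 ms pulse) with pSG5-PPARα plus PPRE X3-tk-luc plasmids (25 μg/1.5 mL cell suspension). Cells were plated at 5 × 10^4/well and grown 24 h, then treated for 24 h and lysed. Luciferase activity was reported as fold induction over vehicle control.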

The target in assay [2] is T1, Peroxisome proliferator-activated receptor alpha (Homo sapiens). As to the kind of experiment: Agonist activity at PPARalpha (unknown origin) expressed in human HepG2 cells cotransfected with PPRE X3-tk at 12.5 ug/ml after 24 hrs by luciferase reporter gene assay relative to control. An outline of the steps: as §1
Assay [3] deals with T2, Peroxisome proliferator-activated receptor gamma (Homo sapiens) (UniProt P37231).
T2 sequence (whole entry): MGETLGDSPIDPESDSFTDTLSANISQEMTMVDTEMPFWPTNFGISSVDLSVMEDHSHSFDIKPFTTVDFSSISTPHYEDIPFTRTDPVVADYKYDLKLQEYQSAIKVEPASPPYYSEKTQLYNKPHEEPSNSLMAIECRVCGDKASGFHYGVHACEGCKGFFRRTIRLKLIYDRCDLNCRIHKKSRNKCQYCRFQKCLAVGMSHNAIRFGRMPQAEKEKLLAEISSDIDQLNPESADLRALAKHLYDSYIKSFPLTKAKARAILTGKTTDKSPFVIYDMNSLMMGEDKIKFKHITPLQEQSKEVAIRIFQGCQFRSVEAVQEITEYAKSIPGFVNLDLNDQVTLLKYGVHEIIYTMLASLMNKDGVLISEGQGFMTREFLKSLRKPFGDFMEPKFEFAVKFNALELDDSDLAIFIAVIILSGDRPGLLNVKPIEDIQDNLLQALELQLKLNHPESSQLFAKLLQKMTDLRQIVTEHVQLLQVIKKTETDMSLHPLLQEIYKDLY
As to the kind of experiment: Agonist activity at PPARgamma (unknown origin) expressed in human HepG2 cells cotransfected with PPREaP2-tk at 50 ug/ml after 24 hrs by luciferase reporter gene assay relative to control. The method, boiled down: (§2)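 Rat PPARγ (pCMV-rPPARγ) was co-electroporated with the pPPREaP2-tk-luc reporter (25 μg/1.5 mL cell suspension; 160 V, one 70 ms pulse) into HepG2 cells kept in DMEM/10% FBS with antibiotics. Cells were seeded at 5 × 10^4/well for 24 h, then exposed to samples for 24 h. Luciferase was read in lysates and expressed as fold induction relative to vehicle.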
In general terms: A reporter such as luciferase makes a cellular process visible.

In assay [4] the target is T2, Peroxisome proliferator-activated receptor gamma (Homo sapiens). As to the kind of experiment: Agonist activity at PPARgamma (unknown origin) expressed in human HepG2 cells cotransfected with PPREaP2-tk at 12.5 ug/ml after 24 hrs by luciferase reporter gene assay relative to control. An outline of the steps:
as §2

The target is the same in assay [5]. As to the kind of experiment: Agonist activity at PPARgamma (unknown origin) expressed in human HepG2 cells cotransfected with PPREaP2-tk at 25 ug/ml after 24 hrs by luciferase reporter gene assay relative to control. The method, boiled down: as §2
The target in assay [6] is T1, Peroxisome proliferator-activated receptor alpha (Homo sapiens). As to the kind of experiment: Agonist activity at PPARalpha (unknown origin) expressed in human HepG2 cells cotransfected with PPRE X3-tk at 25 ug/ml after 24 hrs by luciferase reporter gene assay relative to control. An outline of the steps:
as §1

The target is the same in assay [7]. As to the kind of experiment: Agonist activity at PPARalpha (unknown origin) expressed in human HepG2 cells cotransfected with PPRE X3-tk at 50 ug/ml after 24 hrs by luciferase reporter gene assay relative to control. An outline of the steps:
as §1

`CC(C)(Oc1ccc(C2CC2(Cl)Cl)cc1)C(=O)O` (centres undefined): the fold change (FC) in assay [1] was found to be 2.2.

In the case of `COc1ccc2c(c1)OC[C@@H](c1ccc(O[C@@H]3O[C@H](CO)[C@@H](O)[C@H](O)[C@H]3O)cc1O)[C@@H]2O`, the fold change (FC) in assay [2] was determined as 1.14; in assay [3] it was 1.74; in assay [4] it was 1.22; in assay [5], 1.36; in assay [6] it was 1.32; in assay [7], 1.67.

Take `COc1ccc2c(c1)OC[C@H](c1ccc(O)cc1O)[C@H]2O`: the fold change (FC) came out at 1.29 in assay [2], 1.88 in assay [6] and 2.25 in assay [7]. Besides, the result in assay [3], in assay [4] and in assay [5] was inactive.

As for `C[C@@H]1O[C@@H](Oc2cc(O)c3c(=O)c(O[C@@H]4O[C@@H](C)[C@H](O)[C@@H](O)[C@H]4O)c(-c4ccc(O)c(O)c4)oc3c2)[C@H](O)[C@H](O)[C@H]1O`, the result in assay [2], in assay [3], in assay [4], in assay [5], in assay [6] and in assay [7] was inactive.

In the case of `O=C(O)c1ccc(O)cc1`, the result in assay [2], in assay [6] and in assay [7] was inactive. For the same compound, the values for the fold change (FC) in assay [3], in assay [4] and in assay [5] were 1.35, 1 and 0.9, respectively.

In the case of `O=c1cc(-c2ccc(O)cc2)oc2cc(O)ccc12`, the result in assay [2], in assay [3], in assay [4], in assay [5], in assay [6] and in assay [7] was inactive.

In the case of `COc1ccc2c(c1)OC(OC)C(c1ccc(O)cc1O)[C@H]2O` (single isomer, unassigned), the results for the fold change (FC) in assay [2] and in assay [6] were 1.93 and 2, respectively. Besides, the result in assay [3], in assay [4], in assay [5] and in assay [7] was inactive.

`C[C@@H]1O[C@@H](O[C@H]2[C@H](O[C@H]3[C@H](O[C@H]4CC[C@@]5(C)[C@@H](CC[C@]6(C)[C@@H]5CC=C5[C@@H]7CC(C)(C)C[C@@H](O)[C@]7(C)CC[C@]56C)[C@@]4(C)CO)O[C@H](C(=O)O)[C@@H](O)[C@@H]3O)O[C@H](CO)[C@H](O)[C@@H]2O)[C@H](O)[C@H](O)[C@H]1O`: the result in assay [2], in assay [6] and in assay [7] was inactive. Besides, the fold change (FC) in assay [3] came out at 1.79; in assay [4], 1.22; in assay [5] it was 1.36.

Consider `O=C(O)CCc1ccccc1O[C@@H]1O[C@H](CO)[C@@H](O)[C@H](O)[C@H]1O`, for which the outcome in assay [2], in assay [3], in assay [4], in assay [5], in assay [6] and in assay [7] was inactive.
